High-throughput results (PubChem)
Rad51 HR inh: Rad51 (human) homologous recombination inhibition; Q06609; hRad51 DNA strand exchange, fluorescence dequenching; inhibition, % at 10 µM; actives 0.085% (n = 200,000); AID 1385;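 active = inhibition above 40% at the single screening dose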;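 also: 0% = DMSO control wells and 100% = blanks with heterologous ssDNA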
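material = hRad51 filaments on single-stranded DNA | timing = filaments 15 min 37 °C, then compound 30 min | signal = FRET fluorescence dequenching, excitation 485 nm, emission 520 nm | benchmarks = control wells and blank wells on each plate | evaluation = percent inhibition relative to plate controls and blanks | compound = 10 µM final, single point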
CHT allo act: allosterically activates the human high affinity choline transporter | actives 0.49% (n = 310,000) | CHT-expressing cells, membrane potential dye, choline EC20; active compounds read high; LV-AA mutant CHT in HEK293 cells | B-score at 10 µM | Q9GZV3;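 active = initial fluorescence not abnormally high and integrated response B-score, plate-corrected, over 3 SD above library mean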
KCC2 mod: KCC2 (human) Cl- transport modulation. Q9H2X9. KCC2 cells, thallium flux FluoZin-2 fluorescence. B-score of Tl+ flux slope (higher = more flux/activation; lower = inhibition) at 10 µM. actives 2.2% (n = 190,000);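 active = thallium flux slope and its plate-corrected score both differing from the plate sample mean at a set confidence after two filtering rounds, in either direction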;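 also: slope of fluorescence scaled to starting intensity during 10 to 20 s after thallium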
CHT block: inhibitors of human choline transporter CHT | CHT-expressing cells, membrane potential dye, choline response; active compounds read low | B-score at 10 µM | actives 0.86% (n = 310,000) | AID 488975;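 active = B-score over 3 SD under the library average, and starting fluorescence ratio not unusually high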;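 also: choline stimulus applied at its EC90 after an EC20 pre-addition; B-score computed on integrated fluorescence ratio after choline addition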
KCC2 sec1: confirmation of human KCC2 transport modulators; normalised thallium flux (F/F0 slope) at 10 µM; HEK293-KCC2, thallium flux, FluoZin2 fluorescence; active compounds read high; shares compounds with KCC2 mod; AID 1713; actives 15% (n = 3,700);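 active = thallium flux slope above the same plate's solvent-only control mean plus 3 SD; inconclusive = the two replicate wells disagree; inactive = no significant difference from solvent-only control wells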
KCC2 bumet counter: bumetanide-insensitive thallium flux in KCC2 cells with ouabain, counter-screen; normalized thallium flux at 10 µM; shares compounds with KCC2 mod; HEK293-KCC2 + bumetanide/ouabain, thallium flux FluoZin2; active compounds read high; actives 49% (n = 3,700);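 active = thallium entry rate above the same plate's blocked-transporter control wells by more than 3 SD; inconclusive = the two repeat wells disagree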;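 also: raw slope of fluorescence over initial fluorescence between 10 and 20 s after thallium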
KCC2 secondary2: confirmation of human KCC2 transport modulators; normalized thallium flux at 10 µM; HEK293-KCC2, thallium flux FluoZin2 fluorescence; actives lie on both sides; F/F0 rise rate, 10–20 s post-thallium; shares compounds with KCC2 mod; actives 23% (n = 3,700);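 active = thallium flux slope more than 3 SD above or below the plate's solvent-only control mean, mostly below; inconclusive = the two repeat wells disagreed; inactive = no significant shift from solvent-only controls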;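 also: raw slope with 0.1% DMSO as baseline and bumetanide as block control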
HEK counter1: counter-screen for KCC2 modulators: effect in parental HEK293 cells. shares compounds with KCC2 mod. thallium flux FluoZin2, ouabain; baseline-ratio fluorescence slope, 10–20 s after thallium. thallium flux rate (normalised fluorescence) at 10 µM. actives 46% (n = 3,700). AID 1716;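 active = thallium flux rate significantly above the same plate's solvent-only control wells, beyond their mean plus 3 SD; inconclusive = the two replicate wells gave conflicting results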
KCC2 retest ouab: confirmation of human KCC2 modulators with ouabain | shares compounds with KCC2 mod | HEK293-KCC2, thallium flux FluoZin2 fluorescence; bidirectional: low = inhibitor, high = activator | raw Tl+ flux slope (below DMSO = inhibition, above = activation) at 10 µM | actives 48% (n = 3,700) | AID 1717;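 active = thallium flux slope beyond 3 SD from same-plate DMSO control mean in most replicates, usually higher, sometimes lower; inconclusive = repeat tests gave conflicting results; inactive = no significant difference from controls in most replicates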;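 also: slope of initial-normalized fluorescence between seconds 10 and 20 after thallium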
HEK counter2: parental HEK flux effect, counter-screen 2; shares compounds with KCC2 mod; HEK293 parental, thallium flux FluoZin-2 fluorescence slope; thallium flux slope at 10 µM; actives 33% (n = 3,700); AID 1718;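 active = thallium flux slope above the same plate's solvent-control mean plus 3 SD in both duplicate wells; inconclusive = duplicate wells that disagreed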;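 also: run without ouabain in cells lacking the KCC2 cotransporter; slope of fluorescence scaled to its starting value between 10 and 20 s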
Active calls of the source: *; i = inactive; ? = inconclusive; · = no result given. This is a sample that favours compounds with a hit; in the whole collection about 2.6% have one here.

SMILES	Rad51 HR inh	CHT allo act	KCC2 mod	CHT block	KCC2 sec1	KCC2 bumet counter	KCC2 secondary2	HEK counter1	KCC2 retest ouab	HEK counter2
CC(C)Oc1ccc(CNC(=S)N/N=C/c2ccc([N+](=O)[O-])cc2)cc1	4.4	i	3.59*	i	0.00932	0.00679	0.0338	0.00384	0.0207	0.0116
Cc1ccnc(SCc2cc(=O)c(OC(=O)c3ccc(Br)o3)co2)n1	-4.3	i	-1.37	i	·	·	·	·	·	·
CC(Oc1ccc2c3c(c(=O)oc2c1)CCCC3)C(=O)NCC1CCC(C(=O)O)CC1 (stereo not drawn)	·	i	·	i	·	·	·	·	·	·
Cc1ccc2c(C(=O)CNc3nncs3)c(C)[nH]c2c1	13.4	i	0.171	i	·	·	·	·	·	·
CCCn1c(=S)[nH]c2cc(Cl)ccc21	3.9	i	54.6*	i	0.0425*	0.0878*	0.0486*	0.0467*	0.0514*	0.0447*
CCOC(=O)C1CCCN(S(=O)(=O)c2ccc(C)cc2)C1 (stereo not drawn)	3.5	i	0.461	i	·	·	·	·	·	·
C/C(=N\NC(=O)c1ccc(NS(=O)(=O)c2cccs2)cc1)c1cccs1	2.3	i	-0.0438	i	·	·	·	·	·	·
Cc1sc2ncnc(SCC(=O)c3ccc(O)cc3O)c2c1C	-2.0	i	102*	i	0.01*	0.087*	0.0756*	0.0764*	0.0781*	0.0552*
Cc1ccc(/C=C2\SC(=O)N(CCC(=O)N3CCN(C)CC3)C2=O)cc1	·	i	·	i	·	·	·	·	·	·
CC(C)(C)NC(=O)C(=O)NNC(=O)c1cccc(Br)c1	·	i	33*	i	0.00965*	0.0539*	0.0466*	0.0474*	0.0502*	0.0283*
Brc1ccccc1-c1nnc2sc(Cc3ccccc3)nn12	-1.0	i	-4.05*	i	0.0069	0.00471	?	?	0.0129*	0.00953
CSc1ncc(Cl)c(C(=O)Nc2nnc(SC/C=C/c3ccccc3)s2)n1	7.2	i	28*	i	0.00652	0.0818*	0.0542*	0.0638*	0.0657*	0.0411*
Cc1nc(C(=O)NNC(=O)c2ccccc2Cl)c(C(F)(F)F)o1	10.4	i	5.64*	i	0.00715	0.00702*	0.03	0.0095*	?	?
Cc1cc(C)c(NC(=O)NC(=O)c2cccc(F)c2)c(C)n1	-40.9	i	-4.13*	i	0.0112	0.00598	0.0319	0.00796	0.019	?
CCOc1ccc(C2=Nn3c(nnc3-c3ccccn3)SC2)cc1	-6.5	i	-0.759	i	0.0103	0.0062	0.0336	0.00638	0.0217	0.0102
Cc1cccc(-c2nnc(NC(=O)c3ccc(Cl)cc3)o2)c1	0.3	i	91.4*	i	0.0704*	0.162*	0.0775*	?	0.121*	0.0716*
CC(C)(CNC(=O)Cc1ccc(NS(=O)(=O)c2cccc(C(F)(F)F)c2)cc1)N1CCOCC1	·	i	·	i	·	·	·	·	·	·
CC1CN(CC(=O)Nc2ccc([N+](=O)[O-])cc2Br)CC(C)O1 (stereo not drawn)	5.4	i	-0.929	i	·	·	·	·	·	·
Cc1nn(-c2ccc(F)cc2)c(C)c1NS(=O)(=O)c1ccc(Cl)cc1	0.3	i	-4.6*	i	0.00566	0.00487	0.0215*	0.00676	?	0.0102
O=c1c2cc(Cl)ccc2nc(-c2ccccc2)n1O	-12.5	i	49.7*	i	0.0315*	0.0731*	0.0331	0.0339*	0.0516*	0.0179*
